KDM4C inh: inhibitors of human demethylase GASC-1 KDM4C; Q9H3R0; GST-KDM4C 2-372, H3K9me3 peptide, LANCE TR-FRET; inhibition, % at 12.5 µM; 96,000 compounds, 0.15% hits; AID 720574;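 active = mean replicate inhibition above about 25%, with at least 55% of replicates also reaching it, limit read from the data, passing the limit was not always enough; inconclusive = only one of those two conditions met; inactive = neither condition met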
Target sequence (Q9H3R0 2-372 limits assumed): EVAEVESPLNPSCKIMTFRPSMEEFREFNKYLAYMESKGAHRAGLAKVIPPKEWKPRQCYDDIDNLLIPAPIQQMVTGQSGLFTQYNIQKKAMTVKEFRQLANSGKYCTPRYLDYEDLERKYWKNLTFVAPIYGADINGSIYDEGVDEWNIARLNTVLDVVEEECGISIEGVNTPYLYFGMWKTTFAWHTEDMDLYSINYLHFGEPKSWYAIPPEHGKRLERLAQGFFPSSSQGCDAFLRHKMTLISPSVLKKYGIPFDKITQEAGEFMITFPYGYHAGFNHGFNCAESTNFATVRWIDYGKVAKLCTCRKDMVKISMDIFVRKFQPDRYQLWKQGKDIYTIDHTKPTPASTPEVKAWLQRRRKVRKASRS
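Test system – GST-tagged GASC-1 (JMJD2C) catalytic fragment, aa 2-372 · Medium – HEPES buffer, pH 7.5, plus ascorbate · Reagent – H3K9me3 peptide with Fe(II)/2OG · Compound – one test concentration per compound · Timing – 30 min reaction, 60 min detection, RT · Technique – TR-FRET with Eu antibody and ULight streptavidin, EDTA stop · Read-out basis – inhibition from TR-FRET ratio decrease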
IDH1 R132H inh: blocks human IDH1 R132H reductase activity. O75874. diaphorase/resazurin fluorescence, 60 min. inhibition, % at 10 µM. 70,000 compounds, 0.18% hits; in the data active = inhibition above about 34%; inconclusive = no clear call, values can overlap the other calls; inactive = below about 11%
Target sequence (O75874 whole entry R132H): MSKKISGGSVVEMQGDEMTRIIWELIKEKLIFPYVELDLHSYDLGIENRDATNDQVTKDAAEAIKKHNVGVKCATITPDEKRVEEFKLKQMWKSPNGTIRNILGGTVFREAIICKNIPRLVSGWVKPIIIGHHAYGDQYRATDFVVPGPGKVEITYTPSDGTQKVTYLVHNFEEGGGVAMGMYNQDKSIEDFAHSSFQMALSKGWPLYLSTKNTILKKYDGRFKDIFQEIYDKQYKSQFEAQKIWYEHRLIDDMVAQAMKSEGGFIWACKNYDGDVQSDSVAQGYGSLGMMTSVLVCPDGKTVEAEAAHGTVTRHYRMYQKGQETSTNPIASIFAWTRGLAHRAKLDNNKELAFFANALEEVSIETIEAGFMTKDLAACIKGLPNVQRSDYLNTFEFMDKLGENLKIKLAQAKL
Pf Dd2 inh: inhibitors of Plasmodium falciparum Dd2 growth | 94,000 compounds, 2.3% hits | activity change, % at 10 µM | P. falciparum Dd2 growth, SYBR Green, 72 h; active compounds read low; in the data active = activity change below about -80%; inconclusive = no clear call, values can overlap the other calls
T cruzi growth-1: inhibitors of T. cruzi proliferation; T. cruzi beta-gal in NIH3T3, GalScreen luminescence, 90 h; inhibition, % at 8.34 µM; 77,000 compounds, 5.9% hits;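 active = mean inhibition above about 93%, with at least 55% of replicates each passing it, limit read from the data, passing the limit was not always enough; inconclusive = only one of those two conditions holds; inactive = neither condition holds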
T cruzi growth-2: inhibitors of T. cruzi proliferation; T. cruzi beta-gal in NIH3T3, GalScreen luminescence, 90 h; shares compounds with T cruzi growth-1; 5,600 compounds, 72% hits; AID 651739; inhibition, % at 8.35 µM;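 active = mean replicate inhibition above about 95% and at least 55% of replicates individually reaching it, limit read from the data; inconclusive = only one of the two criteria is met; inactive = neither criterion is met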
T cruzi growth-3: Trypanosoma cruzi proliferation inhibition. T. cruzi beta-gal in NIH3T3, GalScreen luminescence, 90 h. inhibition, % at 2.09 µM. shares compounds with T cruzi growth-1. 5,600 compounds, 21% hits;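 active = mean inhibition above about 95%, with at least 55% of replicates also reaching it, limit read from the data; inconclusive = meets just one of the two conditions; inactive = meets neither condition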
NIH3T3 tox: NIH/3T3 (mouse) viability loss; shares compounds with T cruzi growth-1; NIH/3T3 viability, CellTiter-Glo ATP luminescence, 90 h; cytotoxicity (signal decrease), % at 8.35 µM; 5,600 compounds, 14% hits; AID 651742;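 active = mean signal decrease across replicates above about 35% based on untreated-well scatter, with enough replicates individually passing, limit read from the data; inconclusive = no rule stated though some were filed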
NIH3T3 tox 2: kills mouse NIH/3T3 fibroblasts | inhibition, % at 24.9 µM | NIH/3T3 viability, CellTiter-Glo ATP luminescence, 90 h | 5,600 compounds, 56% hits | shares compounds with T cruzi growth-1;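 active = mean loss of cell viability signal at or above a set limit, and enough replicates individually reaching it; inconclusive = meets only the mean limit or only the replicate share; inactive = meets neither condition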
Each line names hits and unclear results; the compound was inactive in the other large screens (follow-up assays come after a bar, where shown); ! = repeats disagree. Sampled rows, rich in hits. Any-hit rate of the full collection: about 5.9%.

CCC(=O)NC[C@H]1[C@@H](c2ccc(C3=CCCC3)cc2)[C@@H](CO)N1C(C)=O	none (no result: IDH1 R132H inh)
CN(C)CC#Cc1ccc([C@H]2[C@@H](CO)N3CCCCN(C(=O)C4CC4)C[C@H]23)cc1	T cruzi growth-1 102 (no result: KDM4C inh, IDH1 R132H inh) | T cruzi growth-2 inactive | T cruzi growth-3 inactive | NIH3T3 tox inactive | NIH3T3 tox 2 36
COc1ccc(NC(=O)CN2CCN(S(=O)(=O)c3ccc(F)cc3)CC2)cc1	none (no result: KDM4C inh, Pf Dd2 inh, T cruzi growth-1)
Cc1noc(C)c1S(=O)(=O)Nc1ccc2c(c1)C(=O)N([C@H](C)CO)C[C@H](C)[C@H](CN(C)C(=O)Nc1ccc(C(F)(F)F)cc1)OCCCC[C@H](C)O2	none
O=C(C[C@H]1C[C@H]2c3cc(NC(=O)NC4CCCC4)ccc3O[C@H]2[C@H](CO)O1)NCc1ccccc1	none
COc1ccc(OC)c(S(=O)(=O)N2CCC(C(=O)Nc3cc(Cl)ccc3Oc3ccccc3)CC2)c1	none (no result: KDM4C inh, Pf Dd2 inh, T cruzi growth-1)
C[C@H]1CN([C@@H](C)CO)S(=O)(=O)c2ccc(C3=CCCC3)cc2O[C@H]1CN(C)S(=O)(=O)c1ccc(F)cc1	T cruzi growth-1 120.9 | T cruzi growth-2 105.7 | T cruzi growth-3 inactive | NIH3T3 tox inactive | NIH3T3 tox 2 inactive
CO[C@@H]1CN(C)C(=O)c2ccc(NC(=O)c3ccc(-c4ccccc4)cc3)cc2OC[C@H](C)NC[C@@H]1C	Pf Dd2 inh inconclusive
COc1ccc(-c2ccc3c(c2)[C@@H]2[C@@H](CCN2C(=O)c2ccncc2)[C@@H](CO)N3C)cc1	T cruzi growth-1 97.8 (no result: IDH1 R132H inh) | T cruzi growth-2 101.4 | T cruzi growth-3 inactive | NIH3T3 tox inactive | NIH3T3 tox 2 inactive
N#C[C@H]1[C@@H](c2ccc(C#Cc3ccccc3F)cc2)[C@H](CO)N1C(=O)C1CC1	none (no result: IDH1 R132H inh)
O=C(C[C@H]1CC[C@@H]2[C@H](COC[C@@H](O)CN2Cc2ccc(Oc3ccccc3)cc2)O1)N1CCN(c2ccccc2)CC1	T cruzi growth-1 130 (no result: IDH1 R132H inh) | T cruzi growth-2 inactive | T cruzi growth-3 inactive | NIH3T3 tox inactive | NIH3T3 tox 2 91
CCCC#Cc1ccc2c(c1)O[C@H](CN(C)Cc1cccnc1)[C@@H](C)CN([C@@H](C)CO)S2(=O)=O	T cruzi growth-1 128 | T cruzi growth-2 102 | T cruzi growth-3 104 | NIH3T3 tox 43 | NIH3T3 tox 2 104
C[C@@H]1CN([C@@H](C)CO)C(=O)c2cc(NS(=O)(=O)c3ccccc3)ccc2O[C@@H](C)CCCCO[C@@H]1CN(C)C(=O)Nc1ccc(C(F)(F)F)cc1	T cruzi growth-1 inconclusive (no result: IDH1 R132H inh) | T cruzi growth-2 104 | T cruzi growth-3 inactive | NIH3T3 tox inactive | NIH3T3 tox 2 43
CCCNC(=O)[C@H]1[C@H](CO)[C@H]2Cn3c(ccc(C4=CCCCC4)c3=O)[C@@H]1N2Cc1cocn1	none (no result: IDH1 R132H inh)
COCC#Cc1ccc([C@@H]2[C@@H](CO)N3CCCCN(S(=O)(=O)c4ccccc4F)C[C@H]23)cc1	none (no result: KDM4C inh, IDH1 R132H inh)
O=C(O)CC(c1ccc(F)cc1)c1ccco1 (stereo not drawn)	none (no result: KDM4C inh, Pf Dd2 inh, T cruzi growth-1)
CCCC#Cc1ccc([C@@H]2[C@@H](C#N)N(C(=O)C3CCOCC3)[C@H]2CO)cc1	none (no result: IDH1 R132H inh)
CCN(C[C@H]1N[C@@H](CO)[C@@H]1c1ccc(C2=CCCC2)cc1)C(=O)c1ccncc1	T cruzi growth-1 105 (no result: IDH1 R132H inh) | T cruzi growth-2 98 | T cruzi growth-3 inactive | NIH3T3 tox inactive | NIH3T3 tox 2 55
C/C=C/c1ccc(C2[C@@H]3CN(C(=O)Nc4ccc5c(c4)OCO5)C[C@H]2N3)cc1 (stereo partly drawn)	none (no result: IDH1 R132H inh, T cruzi growth-1)
C[C@H](CO)N1C[C@H](C)[C@@H](CN(C)Cc2ccc(C(F)(F)F)cc2)OCCCC[C@H](C)Oc2ccc(NC(=O)Nc3ccc4c(c3)OCO4)cc2C1=O	none
COc1ccc(NC(=O)Nc2ccc3c(c2)C(=O)N([C@@H](C)CO)C[C@@H](C)[C@H](CN(C)C(=O)Nc2ccc(C(F)(F)F)cc2)OCCCC[C@@H](C)O3)cc1	T cruzi growth-1 114 | T cruzi growth-2 109 | T cruzi growth-3 109 | NIH3T3 tox inactive | NIH3T3 tox 2 inactive
C[C@@H]1CCCCO[C@H](CN(C)Cc2ccc3c(c2)OCO3)[C@H](C)CN([C@@H](C)CO)C(=O)c2cc(NC(=O)Nc3ccc(C(F)(F)F)cc3)ccc2O1	Pf Dd2 inh -86, T cruzi growth-1 122 | T cruzi growth-2 96 | T cruzi growth-3 116 | NIH3T3 tox 122 | NIH3T3 tox 2 104
COc1ccc(S(=O)(=O)Nc2ccc3c(c2)C(=O)N([C@H](C)CO)C[C@@H](C)[C@H](CN(C)S(=O)(=O)c2ccc(F)cc2)OCCCC[C@@H](C)O3)cc1	T cruzi growth-1 105.2 | T cruzi growth-2 105.3 | T cruzi growth-3 inactive | NIH3T3 tox inactive | NIH3T3 tox 2 inactive
Cc1ccc(N(C(C)C(=O)Nc2cccc([N+](=O)[O-])c2)S(C)(=O)=O)cc1C (stereo not drawn)	none (no result: KDM4C inh, Pf Dd2 inh, T cruzi growth-1)
O=[N+]([O-])c1ccccc1S(=O)(=O)NCCOc1ccc(Cl)cc1	none (no result: KDM4C inh, Pf Dd2 inh, T cruzi growth-1)
CN(C)CC#Cc1ccc([C@@H]2[C@H](CO)N3CCCCN(S(=O)(=O)c4ccccc4F)C[C@@H]23)cc1	T cruzi growth-1 103 (no result: IDH1 R132H inh) | T cruzi growth-2 110 | T cruzi growth-3 inactive | NIH3T3 tox inactive | NIH3T3 tox 2 76
C[C@@H]1CCCCO[C@@H](CN(C)C(=O)Nc2ccccc2)[C@@H](C)CN([C@H](C)CO)C(=O)c2cc(NS(=O)(=O)c3ccc(Cl)cc3)ccc2O1	none
COc1ccc2c3c([nH]c2c1)[C@H](CO)N(Cc1nccs1)CC31CN(C(=O)C2CCC2)C1	none (no result: IDH1 R132H inh, T cruzi growth-1)
CC(=O)N(C)C[C@@H]1Oc2cc(-c3cccnc3)ccc2S(=O)(=O)N([C@H](C)CO)C[C@@H]1C	none
CCCC#Cc1ccc2c(c1)O[C@H](CN(C)C(=O)C1CCC1)[C@H](C)CN([C@H](C)CO)S2(=O)=O	T cruzi growth-1 inconclusive (no result: IDH1 R132H inh) | T cruzi growth-2 inconclusive | T cruzi growth-3 inactive | NIH3T3 tox inactive | NIH3T3 tox 2 57.4
COCC#Cc1ccc2c(c1)O[C@H](CN(C)Cc1ccccc1F)[C@H](C)CN([C@H](C)CO)S2(=O)=O	none
C[C@H](CO)N1C[C@H](C)[C@H](CN(C)Cc2ccccc2)Oc2cc(C3=CCCCC3)ccc2S1(=O)=O	T cruzi growth-1 inconclusive | T cruzi growth-2 100.4 | T cruzi growth-3 inactive | NIH3T3 tox inactive | NIH3T3 tox 2 102.6
CN(C)C(=O)c1cccc(-c2ccc([C@H]3[C@@H](CO)N(C(=O)C4CCC4)[C@H]3C#N)cc2)c1	T cruzi growth-1 104 (no result: IDH1 R132H inh) | T cruzi growth-2 inactive | T cruzi growth-3 inactive | NIH3T3 tox inactive | NIH3T3 tox 2 inactive
